Here are results for six compounds from ChEMBL document CHEMBL4732169, “Design and synthesis of mycobacterial pks13 inhibitors: Conformationally rigid tetracyclic molecules” (Eur J Med Chem, 2021).

Converted amounts (≈) assume the structure as drawn.

Holding throughout (type): functional
The subject of assay [1] is Mycobacterium tuberculosis. The assay can be described thus: Antitubercular activity against multi drug resistance Mycobacterium tuberculosis V2475 by MABA assay. Put shortly:
(§1)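 Microplate alamar blue assay (MABA) against each Mtb strain, either H37Rv or a clinical isolate (drug-susceptible, MDR or XDR). MIC taken as the lowest concentration giving at least 90% reduction of the bacterial growth signal. Each value is the average of three individual measurements.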
On the technique in general: Alamar Blue is a resazurin reagent that responds to reducing activity.

Assay [2] concerns Mycobacterium tuberculosis. The assay can be described thus: Antitubercular activity against isoniazid/rifampin resistance Mycobacterium tuberculosis KZN494 by MABA assay. In short, it runs like this: as §1
The test system of assay [3] is Mycobacterium tuberculosis. As to the kind of experiment: Antitubercular activity against isoniazid/rifampin/levofloxacin/ofloxacin/kanamycin extensively drug resistance Mycobacterium tuberculosis TF274 XDR by MABA assay. In short, it runs like this: as §1
In assay [4] the test system is Mycobacterium tuberculosis. The assay can be described thus: Antitubercular activity against extensively drug resistance Mycobacterium tuberculosis R506 XDR by MABA. In short, it runs like this:
as §1

For the compound `O=c1[nH]c2cc(O)ccc2c2oc3ccc(O)c(CN4CCCCC4)c3c12`, the “MIC=<90” value in assay [1] is 0.0625 µg/mL (≈ 0.172 µM); in assay [2], 0.0313 µg/mL (≈ 0.0859 µM); in assay [3], 0.0156 µg/mL (≈ 0.0428 µM); in assay [4] it was 0.0156 µg/mL (≈ 0.0428 µM).

In the case of `NNC(=O)c1ccncc1` [ISONIAZID], the “MIC=<90” value amounted to 16 µg/mL (≈ 117 µM) in assay [1], 16 µg/mL (≈ 117 µM) in assay [2], 8 µg/mL (≈ 58.3 µM) in assay [3] and 8 µg/mL (≈ 58.3 µM) in assay [4].

For the compound `NC[C@H]1O[C@H](O[C@H]2[C@H](O)[C@@H](O[C@H]3O[C@H](CO)[C@@H](O)[C@H](N)[C@H]3O)[C@H](N)C[C@@H]2N)[C@H](O)[C@@H](O)[C@@H]1O` [KANAMYCIN], the “MIC=<90” value in assay [1] was 2 µg/mL (≈ 4.13 µM); in assay [2], 2 µg/mL (≈ 4.13 µM); in assay [3], over 128 µg/mL; in assay [4] it was over 128 µg/mL.

Consider `C[C@H]1COc2c(N3CCN(C)CC3)c(F)cc3c(=O)c(C(=O)O)cn1c23.C[C@H]1COc2c(N3CCN(C)CC3)c(F)cc3c(=O)c(C(=O)O)cn1c23.O` [LEVOFLOXACIN], for which the “MIC=<90” value in assay [3] was determined as 1 µg/mL; in assay [4] it was 2 µg/mL.

As for `CC1COc2c(N3CCN(C)CC3)c(F)cc3c(=O)c(C(=O)O)cn1c23` (configuration not stated) [OFLOXACIN], the “MIC=<90” value stood at 0.5 µg/mL (≈ 1.38 µM) in assay [1], 0.5 µg/mL (≈ 1.38 µM) in assay [2], 8 µg/mL (≈ 22.1 µM) in assay [3] and 4 µg/mL (≈ 11.1 µM) in assay [4].

Consider `CO[C@H]1/C=C/O[C@@]2(C)Oc3c(C)c(O)c4c(O)c(c(/C=N/N5CCN(C)CC5)c(O)c4c3C2=O)NC(=O)/C(C)=C\C=C\[C@H](C)[C@H](O)[C@@H](C)[C@@H](O)[C@@H](C)[C@H](OC(C)=O)[C@@H]1C` [RIFAMPIN], for which the “MIC=<90” value in assay [1] was 4 µg/mL (≈ 4.86 µM); in assay [2] it was 128 µg/mL (≈ 156 µM); in assay [3], over 128 µg/mL; in assay [4], over 128 µg/mL.
